Columns and labels:
Macaca fascicularis [1] = assay: Clearance in monkey at 5 mg/kg, iv; conditions: cynomolgus monkey, in vivo
[2] = Clearance in dog at 5 mg/kg, iv; assay type: ADME, organism-based, Canis lupus familiaris; parameters: dose 5 mg/kg, route intravenous; conditions: in vivo
In short: (§1)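 Single i.v. bolus of CS-023 in saline into the foreleg saphenous vein of dogs at 5, 10 or 25 mg/kg; serial blood from the same vein. Plasma separated at 4°C, mixed 1:1 with 500 mM MOPS pH 6.0 containing internal standard, and analysed by two-column HPLC with UV at 304 nm; linear 1–500 µg/ml. kel from log-linear terminal slope, t1/2 = 0.693/kel; AUC by trapezoids plus Clast/kel; CL = dose/AUC; Vss = CL × MRT. n=3.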

[3] = Volume of distribution at steady state in dog at 10 mg/kg, iv; assay type: ADME, organism-based, Canis lupus familiaris; parameters: dose 10 mg/kg, route intravenous; conditions: in vivo, read-out: Vss
In short: as §1

[4] = Clearance in rat at 10 mg/kg, iv; assay type: ADME, organism-based; parameters: dose 10 mg/kg, route intravenous; conditions: in vivo
In short: (§2)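 Rats received CS-023 in saline by tail-vein bolus at 10, 25 or 50 mg/kg; jugular blood was drawn serially. Plasma mixed with an equal volume of 500 mM MOPS pH 6.0 containing internal standard, then HPLC with UV at 304 nm (linear 1–500 µg/ml). Log-linear terminal kel gave t1/2; AUC by trapezoidal rule + Clast/kel; CL = dose/AUC0-inf. n=3.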

Macaca fascicularis [5] = organism: Macaca fascicularis; assay: Protein binding in monkey serum at 20 ug/ml; conditions: cynomolgus monkey, read-out: PPB (converted)
Macaca fascicularis [6] = assay: AUC (0-inf) in monkey at 10 mg/kg, iv; conditions: cynomolgus monkey, plasma
[7] = AUC (0-inf) in rat at 50 mg/kg, iv; assay type: ADME, organism-based; parameters: time infinity, dose 50 mg/kg, route intravenous; conditions: plasma
In short: as §2

Macaca fascicularis [8] = assay: AUC (0-inf) in monkey at 5 mg/kg, iv; conditions: cynomolgus monkey, plasma
Macaca fascicularis [9] = organism: Macaca fascicularis; assay: Protein binding in monkey serum at 100 ug/ml; conditions: cynomolgus monkey, read-out: PPB (converted)
[10] = Half life in dog at 25 mg/kg, iv; assay type: ADME, organism-based, Canis lupus familiaris; parameters: dose 25 mg/kg, route intravenous; conditions: in vivo
In short: as §1

[11] = AUC (0-inf) in dog at 10 mg/kg, iv; assay type: ADME, organism-based, Canis lupus familiaris; parameters: dose 10 mg/kg, route intravenous, time infinity; conditions: plasma
In short: as §1

Macaca fascicularis [12] = assay: Half life in monkey at 25 mg/kg, iv; conditions: cynomolgus monkey, in vivo
[13] = Half life in rat at 10 mg/kg, iv; assay type: ADME, organism-based; parameters: dose 10 mg/kg, route intravenous; conditions: in vivo
In short: as §2

[14] = Half life in rat at 50 mg/kg, iv; assay type: ADME, organism-based; parameters: dose 50 mg/kg, route intravenous; conditions: in vivo
In short: as §2

[15] = Clearance in rat at 25 mg/kg, iv; assay type: ADME, organism-based; parameters: dose 25 mg/kg, route intravenous; conditions: in vivo
In short: as §2

Macaca fascicularis [16] = assay: Volume of distribution at steady state in monkey at 10 mg/kg, iv; conditions: cynomolgus monkey, in vivo, read-out: Vss
Macaca fascicularis [17] = assay: AUC (0-inf) in monkey at 25 mg/kg, iv; conditions: cynomolgus monkey, plasma
[18] = Clearance in dog at 25 mg/kg, iv; assay type: ADME, organism-based, Canis lupus familiaris; parameters: dose 25 mg/kg, route intravenous; conditions: in vivo
In short: as §1

[19] = Protein binding in dog serum at 20 ug/ml; assay type: ADME, cell-free, Canis lupus familiaris; conditions: read-out: PPB
In short: (§3)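 Serum was spiked with CS-023 in water to a final 20 or 100 µg/ml and incubated for 5 min at 37°C. It was then ultrafiltered by centrifugation at 2,000 x g for 10 min at room temperature. Drug in serum before filtration (Ct) and in the filtrate (Cf) was measured by HPLC-UV. Bound % = (Ct − Cf)/Ct × 100; n=4.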

Macaca fascicularis [20] = assay: Half life in monkey at 5 mg/kg, iv; conditions: cynomolgus monkey, in vivo
Macaca fascicularis [21] = assay: Clearance in monkey at 10 mg/kg, iv; conditions: cynomolgus monkey, in vivo
[22] = Half life in dog at 10 mg/kg, iv; assay type: ADME, organism-based, Canis lupus familiaris; parameters: dose 10 mg/kg, route intravenous; conditions: in vivo
In short: as §1

[23] = Clearance in rat at 50 mg/kg, iv; assay type: ADME, organism-based; parameters: dose 50 mg/kg, route intravenous; conditions: in vivo
In short: as §2

Macaca fascicularis [24] = assay: Volume of distribution at steady state in monkey at 5 mg/kg, iv; conditions: cynomolgus monkey, in vivo, read-out: Vss
[25] = Half life in rat at 25 mg/kg, iv; assay type: ADME, organism-based; parameters: dose 25 mg/kg, route intravenous; conditions: in vivo
In short: as §2

Rattus norvegicus [26] = assay: Urinary excretion in rat assessed as radioactivity at 10 mg/kg, iv after 24 h; assay type: ADME, organism-based, Urine; parameters: dose 10 mg/kg, route intravenous; conditions: in vivo
In short: (§4)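 Rats were dosed i.v. via the tail vein with [14C]CS-023 at 10 mg/kg (4.58 MBq/kg) in saline, then kept in individual metabolic cages for separate urine and feces collection over 7 days. Samples up to 24 h were collected at around 4°C into 0.5 M MOPS pH 6.0, and feces were homogenized. Radioactivity was measured by liquid scintillation counting. Parent drug and metabolite were apportioned by silica TLC (3% NaCl:acetonitrile 2:1) with imaging-plate analysis. n=4.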

[27] = AUC (0-inf) in dog at 25 mg/kg, iv; assay type: ADME, organism-based, Canis lupus familiaris; parameters: time infinity, dose 25 mg/kg, route intravenous; conditions: plasma
In short: as §1

[28] = Protein binding in rat serum at 100 ug/ml; assay type: ADME, cell-free; conditions: read-out: PPB (converted)
In short: as §3

[29] = Volume of distribution at steady state in rat at 25 mg/kg, iv; assay type: ADME, organism-based; parameters: dose 25 mg/kg, route intravenous; conditions: in vivo, read-out: Vss
In short: (§5)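 Rats dosed once by tail-vein bolus of CS-023 in saline; blood drawn serially from the jugular vein and plasma separated at 4°C. Plasma mixed 1:1 with 500 mM MOPS pH 6.0 containing p-acetamidophenol internal standard and assayed by HPLC with UV at 304 nm (linear 1 to 500 µg/ml). Vss = CL (dose/AUC0-∞) × mean residence time.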

[30] = Protein binding in rat serum at 20 ug/ml; assay type: ADME, cell-free; conditions: read-out: PPB (converted)
In short: as §3

Macaca fascicularis [31] = assay: Volume of distribution at steady state in monkey at 25 mg/kg, iv; conditions: cynomolgus monkey, in vivo, read-out: Vss
[32] = Volume of distribution at steady state in rat at 50 mg/kg, iv; assay type: ADME, organism-based; parameters: dose 50 mg/kg, route intravenous; conditions: in vivo, read-out: Vss
In short: as §5

[33] = Half life in dog at 5 mg/kg, iv; assay type: ADME, organism-based, Canis lupus familiaris; parameters: dose 5 mg/kg, route intravenous; conditions: in vivo
In short: as §1

[34] = Volume of distribution at steady state in dog at 25 mg/kg, iv; assay type: ADME, organism-based, Canis lupus familiaris; parameters: dose 25 mg/kg, route intravenous; conditions: in vivo, read-out: Vss
In short: as §1

[35] = AUC (0-inf) in rat at 25 mg/kg, iv; assay type: ADME, organism-based; parameters: time infinity, dose 25 mg/kg, route intravenous; conditions: plasma
In short: as §2

[36] = Volume of distribution at steady state in dog at 5 mg/kg, iv; assay type: ADME, organism-based, Canis lupus familiaris; parameters: dose 5 mg/kg, route intravenous; conditions: in vivo, read-out: Vss
In short: as §1

[37] = Volume of distribution at steady state in rat at 10 mg/kg, iv; assay type: ADME, organism-based; parameters: dose 10 mg/kg, route intravenous; conditions: in vivo, read-out: Vss
In short: as §5

Rattus norvegicus [38] = assay: Fecal excretion in rat assessed as radioactivity at 10 mg/kg, iv after 24 h; assay type: ADME, organism-based; parameters: dose 10 mg/kg, route intravenous; conditions: in vivo
In short: as §4

Macaca fascicularis [39] = assay: Clearance in monkey at 25 mg/kg, iv; conditions: cynomolgus monkey, in vivo
[40] = Clearance in dog at 10 mg/kg, iv; assay type: ADME, organism-based, Canis lupus familiaris; parameters: dose 10 mg/kg, route intravenous; conditions: in vivo
In short: as §1

[41] = AUC (0-inf) in dog at 5 mg/kg, iv; assay type: ADME, organism-based, Canis lupus familiaris; parameters: time infinity, dose 5 mg/kg, route intravenous; conditions: plasma
In short: as §1

[42] = AUC (0-inf) in rat at 10 mg/kg, iv; assay type: ADME, organism-based; parameters: dose 10 mg/kg, route intravenous, time infinity; conditions: plasma
In short: as §2

Macaca fascicularis [43] = assay: Half life in monkey at 10 mg/kg, iv; conditions: cynomolgus monkey, in vivo
[44] = Protein binding in dog serum at 100 ug/ml; assay type: ADME, cell-free, Canis lupus familiaris; conditions: read-out: PPB (converted)
In short: as §3

- clearance (Macaca fascicularis [1]): 1.76 mL/min/kg
- clearance [2]: 4.44 mL/min/kg
- Vd [3]: 0.259 L/kg
- clearance [4]: 16.9 mL/min/kg
- fraction unbound at 20 ug/ml (Macaca fascicularis [5]): 0.844
- AUC(0-inf) (Macaca fascicularis [6]): 104 µg·h/mL
- AUC(0-inf) [7]: 55000 ng·h/mL
- AUC(0-inf) (Macaca fascicularis [8]): 48600 ng·h/mL
- fraction unbound at 100 ug/ml (Macaca fascicularis [9]): 0.849
- half-life [10]: 52.8 min
- AUC(0-inf) [11]: 39900 ng·h/mL
- half-life (Macaca fascicularis [12]): 86.4 min
- half-life [13]: 9.6 min
- half-life [14]: 12 min
- clearance [15]: 15.1 mL/min/kg
- Vd (Macaca fascicularis [16]): 0.172 L/kg
- AUC(0-inf) (Macaca fascicularis [17]): 244 µg·h/mL
- clearance [18]: 3.26 mL/min/kg
- fraction unbound at 20 ug/ml [19]: 0.91
- half-life (Macaca fascicularis [20]): 79.2 min
- clearance (Macaca fascicularis [21]): 1.62 mL/min/kg
- half-life [22]: 45 min
- clearance [23]: 15.2 mL/min/kg
- Vd (Macaca fascicularis [24]): 0.176 L/kg
- half-life [25]: 11.4 min
- Activity (Rattus norvegicus [26]): 29.6%
- AUC(0-inf) [27]: 129 µg·h/mL
- fraction unbound at 100 ug/ml [28]: 0.941
- Vd [29]: 0.218 L/kg
- fraction unbound at 20 ug/ml [30]: 0.95
- Vd (Macaca fascicularis [31]): 0.184 L/kg
- Vd [32]: 0.22 L/kg
- half-life [33]: 45 min
- Vd [34]: 0.228 L/kg
- AUC(0-inf) [35]: 28400 ng·h/mL
- Vd [36]: 0.269 L/kg
- Vd [37]: 0.199 L/kg
- Activity (Rattus norvegicus [38]): 3.1%
- clearance (Macaca fascicularis [39]): 1.73 mL/min/kg
- clearance [40]: 4.19 mL/min/kg
- AUC(0-inf) [41]: 18800 ng·h/mL
- AUC(0-inf) [42]: 10200 ng·h/mL
- half-life (Macaca fascicularis [43]): 83.4 min
- fraction unbound at 100 ug/ml [44]: 0.946
Structure (SMILES): C[C@@H](O)[C@H]1C(=O)N2C(C(=O)O)=C(S[C@H]3C[C@@H](C(=O)N4CC[C@H](NC(=O)CNC(=N)N)C4)N(C)C3)[C@H](C)[C@H]12 [TOMOPENEM]
